Calls of active or inactive are those of the source. The rule behind the calls is not given here.

For assay [1], the system named is SH-SY5Y. The assay is described as follows: Neuroprotective activity against H2O2-induced cell death in human SH-SY5Y cells assessed as increase in cell viability up to 100 uM. The format is functional, cell-based. The method in brief: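 SH-SY5Y cells were injured with H2O2, with test compounds up to 100 μM. Viability was read by MTT assay and compared with the H2O2 model group. Trolox served as positive control. Data were reported as means ± SEM.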

For assay [2], the system named is SH-SY5Y. Briefly: Neuroprotective activity against H2O2-induced cell death in human SH-SY5Y cells assessed as increase in cell viability at 100 uM relative to control. It is filed as functional. The method in brief: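 SH-SY5Y cells exposed to H2O2, with or without test compound; viability read by MTT assay and compared with the H2O2-only model group. Trolox served as positive control. Cell viability given as means ± SEM.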

Assay [3] relates to SH-SY5Y. The assay is described as follows: Neuroprotective activity against H2O2-induced apoptosis in human SH-SY5Y cells assessed as reduction in nuclear fragmentation at 25 to 100 uM after 4 hrs by Hoechst 33258 staining based fluorescence microscopic analysis. It is filed as functional, cell-based. The procedure, abridged: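 SH-SY5Y cells were incubated with H2O2 (200 μM) for 4 h, with or without compound at 25, 50 or 100 μM. Nuclei were stained with the DNA dye Hoechst 33258. Chromatin condensation and fragmented nuclei were scored by fluorescence microscopy against untreated control and H2O2-only cells.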

Assay [4] relates to SH-SY5Y. Briefly: Neuroprotective activity against H2O2-induced apoptosis in human SH-SY5Y cells assessed as viable cells at 100 uM pretreated for 1 hr followed by H2O2-stimulation after 4 hrs by Annexin-V-FITC/propidium iodide staining based flow cytometry (reference value: 76%). It is filed as functional. Conditions: read-out: Activity. For orientation: Flow cytometry measures light scatter and fluorescence of single cells or particles in a stream.

The subject of assay [5] is SH-SY5Y. The assay is described as follows: Neuroprotective activity against H2O2-induced apoptosis in human SH-SY5Y cells assessed as early apoptotic cells at 100 uM pretreated for 1 hr followed by H2O2-stimulation after 4 hrs by Annexin-V-FITC/propidium iodide staining based flow cytometry (reference value: 6.4%). It is filed as functional.
The subject of assay [6] is SH-SY5Y. Briefly: Neuroprotective activity against H2O2-induced morphological changes in human SH-SY5Y cells assessed as reduction in cell shrinkage after 4 hrs by phase contrast microscopic analysis. The format is functional, cell-based. The procedure, abridged: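 Cells were exposed to H2O2 (200 μM) for 4 h, in the presence or absence of compound at 25, 50 or 100 μM. Cell shrinkage and other morphology were viewed by phase contrast microscopy and compared with untreated control and H2O2-only cells.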

Assay [7] has as its system SH-SY5Y. The assay is described as follows: Neuroprotective activity against H2O2-induced apoptosis in human SH-SY5Y cells assessed as necrotic cells at 25 uM pretreated for 1 hr followed by H2O2-stimulation after 4 hrs by Annexin-V-FITC/propidium iodide staining based flow cytometry (reference value: 2.63%). The format is functional.
The subject of assay [8] is SH-SY5Y. The assay is described as follows: Neuroprotective activity against H2O2-induced apoptosis in human SH-SY5Y cells assessed as viable cells at 50 uM pretreated for 1 hr followed by H2O2-stimulation after 4 hrs by Annexin-V-FITC/propidium iodide staining based flow cytometry (reference value: 76%). It is filed as functional. Particulars: read-out: Activity.
The test system of assay [9] is SH-SY5Y. The assay is described as follows: Neuroprotective activity against H2O2-induced apoptosis in human SH-SY5Y cells assessed as early apoptotic cells at 25 uM pretreated for 1 hr followed by H2O2-stimulation after 4 hrs by Annexin-V-FITC/propidium iodide staining based flow cytometry (reference value: 6.4%). It is filed as functional.
Assay [10] deals with SH-SY5Y. The assay is described as follows: Neuroprotective activity against H2O2-induced apoptosis in human SH-SY5Y cells assessed as late apoptotic cells at 25 uM pretreated for 1 hr followed by H2O2-stimulation after 4 hrs by Annexin-V-FITC/propidium iodide staining based flow cytometry (reference value: 15%). It is filed as functional.
The test system of assay [11] is SH-SY5Y. The assay is described as follows: Neuroprotective activity against H2O2-induced apoptosis in human SH-SY5Y cells assessed as necrotic cells at 100 uM pretreated for 1 hr followed by H2O2-stimulation after 4 hrs by Annexin-V-FITC/propidium iodide staining based flow cytometry (reference value: 2.63%). It is filed as functional.
Assay [12] relates to SH-SY5Y. The assay is described as follows: Neuroprotective activity against H2O2-induced apoptosis in human SH-SY5Y cells assessed as viable cells at 25 uM pretreated for 1 hr followed by H2O2-stimulation after 4 hrs by Annexin-V-FITC/propidium iodide staining based flow cytometry (reference value: 76%). It is filed as functional. Particulars: read-out: Activity.
For assay [13], the system named is SH-SY5Y. The assay is described as follows: Neuroprotective activity against H2O2-induced apoptosis in human SH-SY5Y cells assessed as necrotic cells at 50 uM pretreated for 1 hr followed by H2O2-stimulation after 4 hrs by Annexin-V-FITC/propidium iodide staining based flow cytometry (reference value: 2.63%). The format is functional.
For assay [14], the system named is SH-SY5Y. Briefly: Neuroprotective activity against H2O2-induced apoptosis in human SH-SY5Y cells assessed as late apoptotic cells at 50 uM pretreated for 1 hr followed by H2O2-stimulation after 4 hrs by Annexin-V-FITC/propidium iodide staining based flow cytometry (reference value: 15%). The format is functional.
Assay [15] has as its system SH-SY5Y. The assay is described as follows: Neuroprotective activity against H2O2-induced apoptosis in human SH-SY5Y cells assessed as early apoptotic cells at 50 uM pretreated for 1 hr followed by H2O2-stimulation after 4 hrs by Annexin-V-FITC/propidium iodide staining based flow cytometry (reference value: 6.4%). The format is functional.
Assay [16] deals with SH-SY5Y. The assay is described as follows: Neuroprotective activity against H2O2-induced apoptosis in human SH-SY5Y cells assessed as late apoptotic cells at 100 uM pretreated for 1 hr followed by H2O2-stimulation after 4 hrs by Annexin-V-FITC/propidium iodide staining based flow cytometry (reference value: 15%). The format is functional.

`C[C@@]1(CO)C[C@@H](O)C[C@]2(C)[C@@H]1CC[C@]13C=C(C(=O)O)[C@H](CC[C@H]12)C3`: the outcome in the assay on SH-SY5Y [1] was inactive.
As for `C[C@@]1(CO)CC(=O)C[C@]2(C)[C@@H]1CC[C@@]13C[C@@H](CC[C@H]12)[C@@H](C(=O)O)C3`, the Activity in the assay with SH-SY5Y [2] is reported as over 10%.
As to `COC(=O)[C@]1(C)C[C@@H](O)C[C@@]2(C)[C@@H]3CC[C@@H]4C[C@]3(C=C4C(=O)O)CC[C@@H]21`, the outcome in the assay on SH-SY5Y [1] was inactive.
In the case of `CC1(C)[C@H](O)[C@@H](O)C[C@]2(C)[C@@H]1CC[C@]13C=C(C(=O)O)[C@H](CC[C@H]12)C3`, in the assay on SH-SY5Y [2], the Activity is recorded as over 10%.
With `C[C@@]12C[C@H](O)C[C@@](C)(C(=O)O)[C@H]1CC[C@@]13C[C@@H](CC[C@H]12)[C@@H](C(=O)O)C3`, the result in the assay with SH-SY5Y [1] was inactive.
In the case of `C[C@@]1(O)[C@H](O)CC[C@@]2(C)[C@@H]3CC[C@@H]4C[C@@]3(CC[C@H]12)C[C@@H]4C(=O)O`, the Activity in the assay with SH-SY5Y [2] was over 10%.
On to `COC(=O)[C@]1(C)C[C@@H](O)C[C@@]2(C)[C@@H]3CC[C@@H]4C[C@@]3(CC[C@@H]21)C[C@@H]4C(=O)O`, for which the result in the assay on SH-SY5Y [1] was inactive.
With `COC(=O)[C@]1(C)CC[C@H](O)[C@@]2(C)[C@@H]3CC[C@@H]4C[C@]3(C=C4C(=O)O)CC[C@@H]21`, the result in the assay on SH-SY5Y [1] was inactive.
As to `C[C@@]12CCC[C@@](C)(C(=O)O)[C@H]1CC[C@@]13C[C@@H](CC[C@H]12)[C@](O)(CO)C3`, the outcome with SH-SY5Y [1] was inactive.
Same read-out and setting: to `C[C@@]1(O)[C@H](O)CC[C@@]2(C)[C@@H]3CC[C@@H]4C[C@]3(C=C4C(=O)O)CC[C@H]12` belongs “inactive”.
Still for that read-out and setting: then `C[C@@]12CCC[C@@](C)(C(=O)O)[C@H]1CC[C@]13C=C(C(=O)O)[C@H](CC[C@H]12)C3`, with “inactive”.
On the same count and under the same terms, then `C[C@@]12C[C@H](O)C[C@@](C)(C=O)[C@H]1CC[C@]13C=C(C(=O)O)[C@H](CC[C@H]12)C3`, with “inactive”.
In the case of `C[C@@]12CCC[C@@](C)(O)[C@H]1CC[C@]13C=C(C(=O)O)[C@H](CC[C@H]12)C3`, the outcome in the assay on SH-SY5Y [3] was Active. Moreover, in the assay with SH-SY5Y [4], the viability at 100 µM stood at 90%. The Activity in the assay on SH-SY5Y [5] is 2.58%; in the assay on SH-SY5Y [6], “Dose-dependent effect”; with SH-SY5Y [7], 1.29%; with SH-SY5Y [9] it was 3.23%; in the assay with SH-SY5Y [10], 9.28%; in the assay with SH-SY5Y [2], over 10%. Moreover, the Activity with SH-SY5Y [11] is reported as 1.44%; in the assay with SH-SY5Y [13], 0.727%; in the assay on SH-SY5Y [14], 5.34%; with SH-SY5Y [15], 3.93%; with SH-SY5Y [16], 5.94%. Also, in the assay on SH-SY5Y [8], the viability at 50 µM came to 90%. In addition, the viability at 25 µM with SH-SY5Y [12] turned out to be 86.2%.
Consider `C[C@@]1(CO)C[C@@H](O)C[C@]2(C)[C@@H]1CC[C@@]13C[C@@H](CC[C@H]12)[C@@H](C(=O)O)C3`, for which the result with SH-SY5Y [1] was inactive.
In the case of `C[C@@]12CCC[C@@](C)(C=O)[C@H]1CC[C@@]13C=C(C(=O)O)[C@@H](C1)[C@@H](O)C[C@H]32`, in the assay with SH-SY5Y [2], the Activity is given as over 10%.

Source of the values: ChEMBL document CHEMBL4145575, “ent-Kaurane Diterpenoids with Neuroprotective Properties from Corn Silk ( Zea mays)” (2018).
